Source: ChEMBL document CHEMBL4689842, “EUbOPEN Chemogenomics Library wave 1” (2021)

Key:
HEK-293T = assay: Multiplex assay against HEK293T; type: toxicity, cell-based; conditions: human;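 on Population Tubulin-Different-Phenotype (%): share of the cells with healthy nuclei that show this phenotype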
Outline: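 Imaging took place on a CQ1 microscope at 37°C and 5% CO2 once compound had been added to live cells stained at seeding with Hoechst33342, BioTracker Green Microtubule Cytoskeleton Dye, MitoTracker Red and Annexin V Alexa Fluor 680. CellPathfinder machine-learning gating classed cells as Hoechst high-intensity objects or normal cells, classed normal cells as having healthy, pyknosed or fragmented nuclei, and classed pyknosed cells as mitotic or apoptotic. Tubulin, mitochondrial-mass and membrane-permeability phenotypes are per cents of the healthy-nucleus cells.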

Fibroblast = assay: Incucyte cell viability with human fibroblast; type: toxicity, cell-based; conditions: 10 µM, compound concentration 10 uM; further: filed as whole numbers so only -1 and 0 and 1 occur
[1] = 24 h, 10 µM, compound concentration 10 uM, replicate 1
[2] = 24 h, 10 µM, compound concentration 10 uM, replicate 2
[3] = 48 h, 1 µM, compound concentration 1 uM, replicate 1
[4] = 48 h, 1 µM, compound concentration 1 uM, replicate 2
[5] = 48 h, 10 µM, compound concentration 10 uM, replicate 1
[6] = 48 h, 10 µM, compound concentration 10 uM, replicate 2

For `CCC(=O)O[C@]1(C(=O)SCF)[C@H](C)C[C@H]2[C@@H]3C[C@H](F)C4=CC(=O)C=C[C@]4(C)[C@@]3(F)[C@@H](O)C[C@@]21C` [FLUTICASONE PROPIONATE], the “Population Healthy Nuclei (%)” value (HEK-293T; [1]) was 33%, the “Population Hoechst High Intensity Objects (%)” value (HEK-293T; [1]) was 15% and the “Population Membrane Permeable-Phenotype (%)” value (HEK-293T; [1]) was 0%. The “Population Mitochondria Different-Phenotype (%)” value (HEK-293T; [1]) was 80%, the “Population Mitotic Cells (%)” value (HEK-293T; [1]) was 38% and the “Population Normal (%)” value (HEK-293T; [1]) was 84%. For the same molecule, the “Population Pyknosed Nuclei (%)” value (HEK-293T; [1]) was 50%, the “Population Tubulin-Different-Phenotype (%)” value (HEK-293T; [1]) was 67% and the “Total Cell Count” value (HEK-293T; [1]) was 237. For the same molecule, the “Population Apoptotic (%)” value (HEK-293T; [2]) was 44%, the “Population Fragmented Nuclei (%)” value (HEK-293T; [2]) was 11% and the “Population Healthy Nuclei (%)” value (HEK-293T; [2]) was 44%. The “Population Hoechst High Intensity Objects (%)” value (HEK-293T; [2]) was 3%, the “Population Membrane Permeable-Phenotype (%)” value (HEK-293T; [2]) was 8% and the “Population Mitochondria Different-Phenotype (%)” value (HEK-293T; [2]) was 43%. For the same molecule, the “Population Mitotic Cells (%)” value (HEK-293T; [2]) was 55%, the “Population Normal (%)” value (HEK-293T; [2]) was 96% and the “Population Pyknosed Nuclei (%)” value (HEK-293T; [2]) was 44%. For the same molecule, the “Population Tubulin-Different-Phenotype (%)” value (HEK-293T; [2]) was 53%, the “Total Cell Count” value (HEK-293T; [2]) was 226 and the “Population Apoptotic (%)” value (HEK-293T; [3]) was 50%. The “Population Fragmented Nuclei (%)” value (HEK-293T; [3]) was 14%, the “Population Healthy Nuclei (%)” value (HEK-293T; [3]) was 50% and the “Population Hoechst High Intensity Objects (%)” value (HEK-293T; [3]) was 14%. The “Population Membrane Permeable-Phenotype (%)” value (HEK-293T; [3]) was 2%, the “Population Mitochondria Different-Phenotype (%)” value (HEK-293T; [3]) was 34% and the “Population Mitotic Cells (%)” value (HEK-293T; [3]) was 50%. For the same molecule, the “Population Normal (%)” value (HEK-293T; [3]) was 85%, the “Population Pyknosed Nuclei (%)” value (HEK-293T; [3]) was 35% and the “Population Tubulin-Different-Phenotype (%)” value (HEK-293T; [3]) was 28%. The “Total Cell Count” value (HEK-293T; [3]) was 348, the “Population Apoptotic (%)” value (HEK-293T; [4]) was 9% and the “Population Fragmented Nuclei (%)” value (HEK-293T; [4]) was 4%. For the same molecule, the “Population Healthy Nuclei (%)” value (HEK-293T; [4]) was 81%, the “Population Hoechst High Intensity Objects (%)” value (HEK-293T; [4]) was 2% and the “Population Membrane Permeable-Phenotype (%)” value (HEK-293T; [4]) was 5%. The “Population Mitochondria Different-Phenotype (%)” value (HEK-293T; [4]) was 3%, the “Population Mitotic Cells (%)” value (HEK-293T; [4]) was 90% and the “Population Normal (%)” value (HEK-293T; [4]) was 97%. The “Population Pyknosed Nuclei (%)” value (HEK-293T; [4]) was 13%, the “Population Tubulin-Different-Phenotype (%)” value (HEK-293T; [4]) was 23% and the “Total Cell Count” value (HEK-293T; [4]) was 621. For the same molecule, the “Population Apoptotic (%)” value (HEK-293T; [5]) was 67%, the “Population Fragmented Nuclei (%)” value (HEK-293T; [5]) was 15% and the “Population Healthy Nuclei (%)” value (HEK-293T; [5]) was 51%. For the same molecule, the “Population Hoechst High Intensity Objects (%)” value (HEK-293T; [5]) was 12%, the “Population Membrane Permeable-Phenotype (%)” value (HEK-293T; [5]) was 10% and the “Population Mitochondria Different-Phenotype (%)” value (HEK-293T; [5]) was 60%. The “Population Mitotic Cells (%)” value (HEK-293T; [5]) was 32%, the “Population Normal (%)” value (HEK-293T; [5]) was 87% and the “Population Pyknosed Nuclei (%)” value (HEK-293T; [5]) was 33%. The “Population Tubulin-Different-Phenotype (%)” value (HEK-293T; [5]) was 55%, the “Total Cell Count” value (HEK-293T; [5]) was 278 and the “Population Apoptotic (%)” value (HEK-293T; [6]) was 28%. The “Population Fragmented Nuclei (%)” value (HEK-293T; [6]) was 7%, the “Population Healthy Nuclei (%)” value (HEK-293T; [6]) was 74% and the “Population Hoechst High Intensity Objects (%)” value (HEK-293T; [6]) was 5%. The “Population Membrane Permeable-Phenotype (%)” value (HEK-293T; [6]) was 9%, the “Population Mitochondria Different-Phenotype (%)” value (HEK-293T; [6]) was 22% and the “Population Mitotic Cells (%)” value (HEK-293T; [6]) was 71%. For the same molecule, the “Population Normal (%)” value (HEK-293T; [6]) was 94%, the “Population Pyknosed Nuclei (%)” value (HEK-293T; [6]) was 18% and the “Population Tubulin-Different-Phenotype (%)” value (HEK-293T; [6]) was 52%. The “Total Cell Count” value (HEK-293T; [6]) was 330, the “Growth Rate” value (Fibroblast; 0 h, replicate number 1, timepoint 0 hours) was 0 and the “Growth Rate” value (Fibroblast; 6 h, replicate number 1, timepoint 6 hours) was 1. For the same molecule, the “Growth Rate” value (Fibroblast; 18 h, replicate number 1, timepoint 18 hours) was 1 and the “Growth Rate” value (Fibroblast; 24 h, replicate number 1, timepoint 24 hours) was 1.
